Here are results for eight compounds from ChEMBL document CHEMBL2424641, “Synthesis and evaluation of novel radioligands for positron emission tomography imaging of the orexin-2 receptor” (J Med Chem, 2013).

SMILES strings stand for the structures. Activity calls are given as the source filed them. The calls are words filed in the database; no cut-off is given here.

A short description of data set [1]: Ratio of flux ratio in pig LLC cells expressing MDR1 to flux ratio on pig LLC-PK1 cells. The class given is ADME, cell-based, Sus scrofa. The method in brief:
(§1)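 LLC-PK1 and LLC-MDR1 monolayers, 5 days post-seeding, preincubated 2 h at 37 °C in HBSS/10 mM HEPES. Compound added apically or basally, 2 h at 37 °C; opposite side assayed by LC-MS. Papp = Q/t/C0/A; FR = Papp(b→a)/Papp(a→b); corrected FR = FR(LLC-MDR1)/FR(LLC-PK1).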

The next data set concerns LLC-PK1. The experiment in a line: Flux ratio of permeability from apical to basolateral to basolateral to apical side in pig LLC-PK1 cells after 2 hrs. As to conditions: llc-pk1, 2 h. The class given is ADME, cell-based, Sus scrofa. The gist of the method: as §1
Data set [2] in a line: Octanol-phosphate buffer partition coefficient, log D of the compound at pH 7.4 by Shake flask method. The class given is physicochemical. The gist of the method: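 [11C]-labelled compound (about 200 000 cpm) in n-octanol and 0.1 M PBS pH 7.4, vortexed 3 min at rt and centrifuged; weighed aliquots of each phase γ-counted, with the organic layer repartitioned until stable. log D = log(cpm/g octanol ÷ cpm/g PBS); triplicate.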

Data set [3] in a line: Flux ratio of permeability from apical to basolateral to basolateral to apical side in pig LLC cells expressing MDR1 after 2 hrs. It is filed as ADME, cell-based, Sus scrofa. The gist of the method: as §1
In a further data set the target is T1, Orexin receptor type 2 (Homo sapiens, UniProt O43614).
T1 sequence (O43614 whole entry): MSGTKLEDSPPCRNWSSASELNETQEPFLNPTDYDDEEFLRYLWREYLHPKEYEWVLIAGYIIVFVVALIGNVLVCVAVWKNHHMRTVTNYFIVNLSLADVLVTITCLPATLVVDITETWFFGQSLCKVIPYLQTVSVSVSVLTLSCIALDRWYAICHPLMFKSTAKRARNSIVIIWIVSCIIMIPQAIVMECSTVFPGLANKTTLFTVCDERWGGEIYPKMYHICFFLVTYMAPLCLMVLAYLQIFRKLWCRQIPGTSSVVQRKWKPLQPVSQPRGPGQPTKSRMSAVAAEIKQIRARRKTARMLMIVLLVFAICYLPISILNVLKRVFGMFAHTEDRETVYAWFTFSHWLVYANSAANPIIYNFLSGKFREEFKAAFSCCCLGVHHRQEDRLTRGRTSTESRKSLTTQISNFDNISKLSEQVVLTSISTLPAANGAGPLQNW
The experiment in a line: Displacement of [125I]-orexin-A from human OX2 receptor expressed in CHO cells after 30 mins by liquid scintillation counting analysis. The class given is cell-based. The gist of the method:
(§2)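 CHO membranes expressing human OX1R or OX2R (5 μg protein) incubated 30 min at rt with compound and [125I]-orexin A (2 nM stock) in HEPES buffer pH 7.5 with MgCl2, CaCl2, BSA. Nonspecific binding with 10 μM orexin A. Wells washed with HEPES/525 mM NaCl and DPM counted. % inhibition from test, control and nonspecific counts; mean of three wells.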

For data set [4], the target named is T2, Orexin/Hypocretin receptor type 1 (Homo sapiens, UniProt O43613).
T2 sequence (O43613 whole entry): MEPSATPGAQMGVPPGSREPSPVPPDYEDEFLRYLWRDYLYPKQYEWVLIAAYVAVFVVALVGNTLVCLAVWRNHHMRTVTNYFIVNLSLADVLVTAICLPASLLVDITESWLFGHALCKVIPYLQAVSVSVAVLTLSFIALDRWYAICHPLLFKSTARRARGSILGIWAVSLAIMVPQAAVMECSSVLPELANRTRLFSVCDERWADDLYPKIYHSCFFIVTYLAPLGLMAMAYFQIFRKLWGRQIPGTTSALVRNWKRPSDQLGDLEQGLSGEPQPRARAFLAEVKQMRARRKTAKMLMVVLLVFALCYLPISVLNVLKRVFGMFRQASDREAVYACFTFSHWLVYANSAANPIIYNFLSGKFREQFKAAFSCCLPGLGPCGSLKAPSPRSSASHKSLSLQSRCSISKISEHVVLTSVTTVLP
Put plainly: Displacement of [125I]-orexin-A from human OX1 receptor expressed in CHO cells after 30 mins by liquid scintillation counting analysis. It is filed as cell-based. The gist of the method: as §2
For orientation: Displacement assays read how much labelled ligand stays bound in the presence of the test substance.

The subject of a further data set is Cerebellum. The experiment in a line: Drug uptake in P-gp-knockout rat cerebellum at 78.7 to 189.8 MBq, iv after 90 mins by PET analysis in presence of 10 mg/kg, po unlabeled compound. It is filed as ADME, organism-based. On the set-up: dose 10 mg/kg, route oral. Particulars: in vivo, 1.5 h. The gist of the method: (§3)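 Male Mdr1a-knockout rats (410−500 g) under 1.5% isoflurane at 37 °C; [11C] tracer 78.7−189.8 MBq by tail vein. 90 min list-mode microPET scan with filtered back-projection; ROIs drawn on MRI template; decay-corrected %ID/mL, n = 3. Blocking: unlabeled compound 10 mg/kg po in 5% DMSO/10% cremophor in 10 mM HCl, given 1 h before tracer.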

In another data set the test system is Thalamus. Put plainly: Drug uptake in P-gp-knockout rat thalamus at 78.7 to 189.8 MBq, iv after 90 mins by PET analysis. It is filed as ADME, organism-based. Particulars: in vivo, 1.5 h. The gist of the method:
as §3

The target in data set [5] is T3, Orexin receptor type 2 (Rattus norvegicus) (UniProt P56719).
T3 sequence (whole entry): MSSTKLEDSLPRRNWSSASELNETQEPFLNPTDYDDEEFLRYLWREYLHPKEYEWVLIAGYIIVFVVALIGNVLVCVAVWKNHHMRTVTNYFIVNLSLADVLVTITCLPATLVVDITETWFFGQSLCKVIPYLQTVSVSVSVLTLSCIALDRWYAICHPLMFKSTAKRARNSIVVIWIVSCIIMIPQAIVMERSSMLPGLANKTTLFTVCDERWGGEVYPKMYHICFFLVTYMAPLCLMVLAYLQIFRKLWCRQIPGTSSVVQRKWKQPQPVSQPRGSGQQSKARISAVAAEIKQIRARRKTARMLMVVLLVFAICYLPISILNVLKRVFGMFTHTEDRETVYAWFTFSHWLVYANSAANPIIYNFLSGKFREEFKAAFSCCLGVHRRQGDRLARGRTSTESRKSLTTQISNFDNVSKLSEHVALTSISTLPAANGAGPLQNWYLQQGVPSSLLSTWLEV
The experiment in a line: Binding affinity to OX2 receptor in rat brain neocortex layer 6 at 3.6 nM by autoradiography in presence of EMPA. It is filed as tissue-based. As to conditions: tested as the 11C-labelled form.

Data set [6] has as its target T3, Orexin receptor type 2 (Rattus norvegicus). Put plainly: Binding affinity to OX2 receptor in coronal rat hypothalamus at 2.5 nM by autoradiography. As to conditions: tested as the 11C-labelled form. The method in brief: (§4)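 Rat brain sections (20 μm) preincubated 20 min at rt in 25 mM HEPES pH 7.4 with 5 mM MgCl2 and 1 mM CaCl2, then incubated 60 min at rt with 11C radioligand; nonspecific binding with 10 μM unlabeled compound. Sections washed three times in cold water, dried, exposed to imaging plate 1 h alongside calibrated radioactive standards.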

In a further data set the test system is Hippocampus. Put plainly: Drug uptake in P-gp-knockout rat hippocampus at 78.7 to 189.8 MBq, iv after 90 mins by PET analysis. It is filed as ADME, organism-based. Particulars: in vivo, 1.5 h. The method in brief: as §3
Data set [7] is described as follows: Drug uptake in P-gp-knockout rat neocortex at 78.7 to 189.8 MBq, iv after 90 mins by PET analysis. It is filed as ADME, organism-based. Particulars: in vivo, 1.5 h. The gist of the method:
as §3

Data set [8] has as its target Melatonin receptor type 1A (Homo sapiens) (UniProt P48039). The experiment in a line: Antagonist activity at melatonin MT1A receptor (unknown origin) expressed in HEK 293 cells coexpressing Gqi5 chimeric G-protein after 1 hr by fluorescence-based analysis. It is filed as cell-based. The method in brief:
(§5)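 HEK293 cells stably expressing target GPCR with Gqi5 chimeric G-protein, seeded on collagen I plates and cultured overnight; calcium dye loaded 1 h at 37 °C. Compound at final 3, 10, 30 μM preincubated 1 h at rt, then reference agonist added at EC20 or EC80; Ca2+ fluorescence read in real time.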

The target in data set [9] is Cannabinoid receptor 1 (Homo sapiens) (UniProt P21554). Put plainly: Antagonist activity at cannabinoid CB1 receptor (unknown origin) expressed in HEK 293 cells coexpressing Gqi5 chimeric G-protein after 1 hr by fluorescence-based analysis. It is filed as cell-based. The gist of the method: as §5
Cannabinoid receptor 1 (Homo sapiens), sequence (P21554 whole entry): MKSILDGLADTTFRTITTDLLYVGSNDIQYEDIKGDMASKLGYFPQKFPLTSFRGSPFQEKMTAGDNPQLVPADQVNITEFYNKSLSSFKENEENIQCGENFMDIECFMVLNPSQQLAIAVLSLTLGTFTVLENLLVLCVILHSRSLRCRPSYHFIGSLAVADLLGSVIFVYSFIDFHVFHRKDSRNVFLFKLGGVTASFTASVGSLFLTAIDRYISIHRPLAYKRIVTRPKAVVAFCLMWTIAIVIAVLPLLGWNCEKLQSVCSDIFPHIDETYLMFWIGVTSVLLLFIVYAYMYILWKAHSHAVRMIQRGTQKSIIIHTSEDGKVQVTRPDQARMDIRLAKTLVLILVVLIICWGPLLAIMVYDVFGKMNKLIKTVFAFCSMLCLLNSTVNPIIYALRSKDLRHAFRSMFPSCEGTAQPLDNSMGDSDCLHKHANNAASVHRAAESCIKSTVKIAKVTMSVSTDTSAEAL
The target of data set [10] is T3, Orexin receptor type 2 (Rattus norvegicus). Put plainly: Binding affinity to OX2 receptor in rat brain neocortex layer 6 at 3.6 nM by autoradiography in presence of suvorexant. It is filed as tissue-based. As to conditions: tested as the 11C-labelled form.
Data set [11] has the same target. The experiment in a line: Binding affinity to OX2 receptor in coronal rat brain neocortex layer 6 at 2.5 nM by autoradiography. It is filed as tissue-based. Particulars: tested as the 11C-labelled form. The gist of the method:
as §4

The target is the same in data set [12]. Put plainly: Binding affinity to OX2 receptor in coronal rat neocortex layer 6 at 2 nM by autoradiography. Particulars: tested as the 11C-labelled form. The method in brief:
as §4

For data set [13] the target is unchanged. Put plainly: Binding affinity to OX2 receptor in coronal rat hypothalamus at 2 nM by autoradiography. Particulars: tested as the 11C-labelled form. The method in brief: as §4
Setting [14] is: HEK293, tested as the 11C-labelled form.

Melatonin receptor type 1A (Homo sapiens), sequence (P48039 whole entry): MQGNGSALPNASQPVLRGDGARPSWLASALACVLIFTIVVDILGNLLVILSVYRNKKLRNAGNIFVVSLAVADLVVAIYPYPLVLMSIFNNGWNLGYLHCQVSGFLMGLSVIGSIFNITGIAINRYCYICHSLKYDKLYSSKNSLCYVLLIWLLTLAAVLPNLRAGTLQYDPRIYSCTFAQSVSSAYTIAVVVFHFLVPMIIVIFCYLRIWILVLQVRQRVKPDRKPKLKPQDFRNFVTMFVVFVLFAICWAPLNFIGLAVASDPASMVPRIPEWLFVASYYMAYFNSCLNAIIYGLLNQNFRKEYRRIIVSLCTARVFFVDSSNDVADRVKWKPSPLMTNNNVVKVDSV

What is called logD is lipophilicity at a set pH, counting ionised and neutral species. Low readings indicate a more hydrophilic compound, high ones a more lipophilic compound. As a reminder, the Ki is a measure of affinity in units of concentration, obtained from inhibition or displacement. The low end stands for a stronger hold on the target, the high end for a looser hold on the target. With `COc1ccc([C@]2(COc3cnc(C)nc3C)C[C@H]2C(=O)Nc2ccc(F)cn2)cc1F`, the values for the Ratio (in data set [1]; in the data set with LLC-PK1; in data set [3]) were 1.55, 0.8 and 1.24, respectively. Further, the logD in [2] came to 3.32. Besides, the Ki is 7 nM on Orexin receptor type 2 and 30 nM in data set [4].
As to `COc1nc(NC(=O)[C@@H]2C[C@@]2(COc2cnc(C)nc2C)c2cccc(F)c2)ccc1F`, the Ratio in data set [1] is given as 1.21; in the data set on LLC-PK1 it was 0.81; in data set [3] it was 0.98. This compound also returned a logD in [2] of 3.6. Moreover, the values for the Ki (on Orexin receptor type 2; in [4]) were 2 nM and 12 nM, respectively.
Regarding `Cc1ncc(OC[C@@]2(c3cccc(F)c3)C[C@H]2C(=O)Nc2ccc(F)c(O[11CH3])n2)c(C)n1`, the logD in data set [2] worked out at 3.6.
For `COCc1nc(C)ncc1OC[C@@]1(c2cccc(F)c2)C[C@H]1C(=O)Nc1ccc(F)cn1`, the Drug uptake result (with Cerebellum; with Thalamus; in the data set on Hippocampus; in data set [7]) was “Active” throughout. The result in [5] and in [10] was inactive. Further, the result in data set [6], in data set [8] (HEK293), in [8] (setting [14]), in data set [9] (HEK293), in [9] (setting [14]) and in [11] was Active. In addition, the result in [12] was Active. The Ratio in [1] is 3.11; with LLC-PK1, 0.84; in data set [3], 2.61. The compound also gave a logD in data set [2] of 2.97. Moreover, the Ki (at Orexin receptor type 2; in data set [4]) was 1 nM throughout.
As for `Cc1ncc(OC[C@@]2(c3cccc(F)c3)C[C@H]2C(=O)Nc2cc(O[11CH3])c(F)cn2)c(C)n1`, the Drug uptake result in the data set with Cerebellum is “Not Active”; in the data set with Thalamus it was “Active”; in the data set with Hippocampus it was “Active”; in data set [7] it was “Active”. In data set [2], the logD worked out at 2.93.
As for `COc1cc(NC(=O)[C@@H]2C[C@@]2(COc2cnc(C)nc2C)c2cccc(F)c2)ncc1F`, the outcome in data set [13], in data set [11] and in data set [12] was Active. In addition, the values for the Ratio (in data set [1]; in the data set on LLC-PK1; in [3]) were 2.06, 1.19 and 2.45, respectively. Besides, in [2], the logD was found to be 2.93. Also, the Ki was found to be 2 nM at Orexin receptor type 2 and 3 nM in data set [4].
Take `Cc1ncc(OC[C@@]2(c3cccc(F)c3)C[C@H]2C(=O)Nc2ccc(C#N)cn2)c(C)n1`: the Ratio in [1] stood at 1.76; in the data set with LLC-PK1, 1.09; in data set [3] it was 1.92. The Ki worked out at 5 nM at Orexin receptor type 2 and 32 nM in data set [4].
In the same order, the values of `COCc1nc(C)ncc1OC[C@@]1(c2ccccc2)C[C@H]1C(=O)Nc1ccc(F)cn1` are 2.03, 0.97, 1.97, 1 nM and 9 nM.
